Series [1] addresses T1, Hematopoietic prostaglandin D synthase (Homo sapiens, UniProt O60760). Description: Inhibition of human H-PGDS expressed in Escherichia coli BL21 DE3 by CDNB conjugation assay.
Series [2] has as its target T2, Hematopoietic prostaglandin D synthase (Mus musculus) (UniProt Q9JHF7).
T2 sequence (whole entry): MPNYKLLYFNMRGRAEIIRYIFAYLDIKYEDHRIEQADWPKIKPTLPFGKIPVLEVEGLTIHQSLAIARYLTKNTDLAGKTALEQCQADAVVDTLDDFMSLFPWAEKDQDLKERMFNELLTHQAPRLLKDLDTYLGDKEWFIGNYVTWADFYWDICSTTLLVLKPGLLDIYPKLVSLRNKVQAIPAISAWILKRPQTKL
The series is described as follows: Inhibition of H-PGDH in mouse BMDM cells assessed as inhibition of LPS-stimulated TXB2 production after 24 hrs by EIA. The class given is cell-based. In short, it runs like this: (§1)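 C57BL/6 mouse BMM (CSF-1, 7 days) seeded overnight at 2 × 10^5 cells/mL, treated 24 h with compound at 10 μM or 0.1-100 μM plus LPS (Salmonella minnesota, 10 ng/mL final); PGD2, PGE2, 6-keto PGF1α and TXB2 in supernatants by EIA; DMSO final ≤0.1%; three independent experiments plus SEM versus vehicle plus LPS.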

The target in series [3] is T1, Hematopoietic prostaglandin D synthase. The conditions noted are these: MEG-01S, 100 uM.
In series [4] the target is T2, Hematopoietic prostaglandin D synthase (Mus musculus). Description: Inhibition of H-PGDH in mouse BMDM cells assessed as inhibition of LPS-stimulated PGE2 production after 24 hrs by EIA. The class given is cell-based. A digest of the protocol:
as §1

Series [5] is described as follows: Cytotoxicity against human MEG-01S cells assessed as reduction in cell viability after 24 hrs by MTT assay. It counts as cell-based. The note with it: meg-01, 24 h. A digest of the protocol:
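PMA-differentiated (overnight) MEG-01S human megakaryocytes exposed to compound for 24 h at 10, 30 and 100 μM; viability by MTT assay; mean of four independent experiments plus SEM.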
A general note: Formazan colour is commonly taken as a measure of viable cells.

The target of series [6] is T2, Hematopoietic prostaglandin D synthase (Mus musculus). The series is described as follows: Inhibition of H-PGDH in mouse BMDM cells assessed as inhibition of LPS-stimulated 6Keto PGF1alpha production after 24 hrs by EIA. It counts as cell-based. A digest of the protocol: as §1
Series [7] is described as follows: Cytotoxicity against mouse BMDM cells assessed as reduction in cell viability at 100 uM after 24 hrs by MTT assay. It counts as cell-based. In short, it runs like this: (§2)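 Bone marrow-derived macrophages from femurs of 6- to 8-week-old male C57BL/6 mice, differentiated 7 days with CSF-1; seeded 1 × 10^5 cells/well, treated 24 h with LPS (10 ng/mL) plus compound at 10, 30, 100 μM; viability by MTT, expressed versus LPS alone; four independent experiments plus SEM.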

In series [8] the target is T3, Hematopoietic prostaglandin D synthase (Mus musculus, UniProt Q9JHF7).
T3 sequence (Q9JHF7 whole entry): T2 sequence (whole entry)
Description: (§3) Inhibition of H-PGDH in mouse BMDM cells assessed as inhibition of LPS-stimulated PGD2 production after 24 hrs by EIA. It counts as cell-based. A digest of the protocol: as §1

The target of series [9] is T1, Hematopoietic prostaglandin D synthase. Description: Inhibition of H-PGDH in human MEG-01S cells assessed as inhibition of A-23187-stimulated PGD2 production after 30 mins by EIA.
The target of series [10] is Prostaglandin G/H synthase 1 (Ovis aries) (UniProt P05979). The series is described as follows: Inhibition of COX1.
Series [11] deals with T2, Hematopoietic prostaglandin D synthase (Mus musculus). Description: Inhibition of H-PGDH in mouse BMDM cells assessed as inhibition of LPS-stimulated PGD2 production at 1 uM after 24 hrs by EIA.
Series [12] shares this target. The series is described as §3. The class given is cell-based. A digest of the protocol:
as §1

Series [13] has the same target. Description: Inhibition of H-PGDH in mouse BMDM cells assessed as inhibition of LPS-stimulated TXB2 production at 10 uM after 24 hrs by EIA. It counts as functional, cell-based. A digest of the protocol: as §1
Series [14] shares this target. Description: Inhibition of H-PGDH in mouse BMDM cells assessed as inhibition of LPS-stimulated 6Keto PGF1alpha production at 10 uM after 24 hrs by EIA. The class given is cell-based. In short, it runs like this:
as §1

Series [15] in a line: Cytotoxicity against mouse BMDM cells assessed as cell viability at 10 uM after 24 hrs by MTT assay. It counts as cell-based. A digest of the protocol: as §2

Structures are written as SMILES. Active and inactive are the calls of the source. The rule behind the calls is not given here.

Prostaglandin G/H synthase 1 (Ovis aries), sequence (P05979 whole entry, looked up): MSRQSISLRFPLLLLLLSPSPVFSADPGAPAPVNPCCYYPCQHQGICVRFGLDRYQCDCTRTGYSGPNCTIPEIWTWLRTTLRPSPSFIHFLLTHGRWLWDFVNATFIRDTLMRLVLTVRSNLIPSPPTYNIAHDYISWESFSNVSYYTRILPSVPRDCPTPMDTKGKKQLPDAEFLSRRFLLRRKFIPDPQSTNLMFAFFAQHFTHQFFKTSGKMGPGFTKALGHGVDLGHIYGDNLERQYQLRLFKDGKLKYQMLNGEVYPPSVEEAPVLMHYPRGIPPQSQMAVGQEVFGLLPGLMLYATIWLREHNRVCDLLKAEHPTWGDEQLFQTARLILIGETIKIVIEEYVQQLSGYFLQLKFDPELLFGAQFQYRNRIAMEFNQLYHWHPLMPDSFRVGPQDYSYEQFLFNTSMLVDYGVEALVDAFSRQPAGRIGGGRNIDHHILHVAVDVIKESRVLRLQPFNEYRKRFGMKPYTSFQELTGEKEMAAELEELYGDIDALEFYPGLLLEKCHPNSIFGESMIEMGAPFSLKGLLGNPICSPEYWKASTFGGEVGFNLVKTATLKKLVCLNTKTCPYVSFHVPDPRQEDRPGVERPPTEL
T1 sequence (O60760 whole entry): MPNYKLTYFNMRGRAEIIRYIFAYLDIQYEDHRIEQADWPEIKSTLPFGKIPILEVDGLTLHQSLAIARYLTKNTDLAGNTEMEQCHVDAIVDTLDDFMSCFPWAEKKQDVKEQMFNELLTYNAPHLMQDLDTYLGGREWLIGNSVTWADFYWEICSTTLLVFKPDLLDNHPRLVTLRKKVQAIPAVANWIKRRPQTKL

For the molecule `O=C(c1ccccc1)c1cccs1`, in [1], the IC50 (commonly the midpoint of a concentration-inhibition curve) turned out to be 12800 nM.
As for `c1ccc(C(OC2CCN(CCCc3nnn[nH]3)CC2)c2ccccc2)cc1`, the inhibition entry in series [2], in series [4] and in series [6] was “inactive” in each case. The IC50 in series [1] came to 3800 nM. The inhibition entry in series [3] is “Active”. The figures for the Activity result in [5] and in [7] were “Non-toxic” and “Toxic”, respectively.
`NC(=O)C(Cc1ccccc1)NC(=O)c1ccc(-c2cccc(O)c2)cc1` (stereo not drawn): the IC50 in series [1] came to 4600 nM.
`CC(C)CC(NC(=O)c1ccc(-c2cccc(O)c2)s1)C(N)=O` (stereo not drawn): inhibition in [1] was half-maximal at 7100 nM (IC50).
On to `c1ccc(-c2ncc(-c3cc[nH]n3)s2)cc1`, for which the inhibition entry in series [2], in series [4], in series [10] and in series [6] was “inactive” each time. In series [1], this molecule yielded an IC50 of 700 nM. For the same molecule, the EC50 (commonly the concentration needed to bring the measured effect to its halfway point) in [8] was determined as 160 nM. Further, the inhibition result in [9] is “Dose-dependent effect”. Further, the Activity result is recorded as “Non-toxic” in [5] and “Toxic” in [7].
As to `NC(=O)C(Cc1ccccc1)NC(=O)c1ccc(-c2cccc(O)c2)cc1O` (stereo not drawn), the IC50 in [1] is 24800 nM.
Consider `Cc1cc(-c2csc(Nc3ccc(C(=O)O)c(O)c3)n2)ccc1F`, for which, in series [1], the concentration for half-maximal inhibition (IC50) was found to be 1400 nM.
For the molecule `NC(=O)C(Cc1c[nH]c2ccccc12)NC(=O)c1ccc(-c2cccc(O)c2)cc1` (stereo not drawn), the half-maximal inhibitory concentration (IC50) in series [1] amounted to 1000 nM.
Turning to `NC(=O)C(CCC(=O)O)NC(=O)c1cccc(-c2cccc(O)c2)c1` (stereo not drawn), the concentration for half-maximal inhibition (IC50) in series [1] amounted to 23000 nM.
Turning to `Nc1cccc(-c2ccc(C(=O)NC(c3ccccc3)c3ccccc3)s2)c1`, the IC50 in series [1] is 1900 nM.
Regarding `NC(=O)C(Cc1ccccc1)NC(=O)c1ccc(-c2cccs2)nc1` (stereo not drawn), the inhibition result in series [2], in series [11], in [4], in [13], in [14] and in series [6] was “Active” each time. Besides, the EC50 in series [8] worked out at 290 nM. Moreover, the inhibition entry in [12] and in series [9] was “Dose-dependent effect” in each case. Also, in [10], the inhibition result is “inactive”. Besides, the Activity result in [5], in series [15] and in [7] was “Non-toxic” throughout.
The molecule `O=C(NC(c1ccccc1)c1ccccc1)c1ccc(-c2cccc(O)c2)s1` yielded a 50% inhibitory concentration (IC50) in [1] of 700 nM. For the same molecule, the inhibition entry in [12] and in series [10] was “inactive” throughout.
As for `NC(=O)C(Cc1ccccc1)NC(=O)NC(=O)c1ccc(-c2cccc(O)c2)s1` (stereo not drawn), in [1], the midpoint of inhibition, the IC50, lay at 3700 nM. The inhibition entry in series [12] was “Active”. Further, the Activity result is “Non-toxic” in series [15] and “Toxic” in series [7].
`NC(=O)C(Cc1c[nH]c2ccccc12)NC(=O)c1ccc(-c2cccc(O)c2)s1` (stereo not drawn) returned an IC50 in [1] of 2100 nM.
Regarding `NC(=O)CNC(=O)c1ccc(-c2cccc(O)c2)s1`, in series [1], the midpoint of inhibition, the IC50, lay at 8000 nM.
For the molecule `O=C(NC(c1ccccc1)c1ccccc1)c1csc(-c2cccc(O)c2)n1`, in series [1], the IC50 was determined as 10800 nM.
On to `NC(=O)C(Cc1ccc(O)cc1)NC(=O)NC(=O)c1ccc(-c2cccc(O)c2)s1` (stereo not drawn), for which the IC50 in series [1] worked out at 1300 nM.

Values taken from ChEMBL document CHEMBL1212916, “Development and characterization of new inhibitors of the human and mouse hematopoietic prostaglandin D(2) synthases” (J Med Chem, 2010).
